Laboratory results from ChEMBL document CHEMBL1123005, “1-Azacycloalkyl-1,4-benzodiazepin-2-ones with antianxiety-antidepressant actions” (J Med Chem, 1985).
pIC50: −log10 of the molar value. Activity calls are given as the source filed them. No cut-off for these calls is given here.

Experiments:
[1] = molecular target: GABA-A receptor; anion channel (Rattus norvegicus) (UniProt O09028+P15431+P18506+P18508+P19969+P20236+P23574+P23576+P28471+P28473+P30191+P62813+P63079+P63138+Q91ZM7+Q9ES14); test: Binding constant was determined by displacing potential to [3H]-diazepam binding in cerebral cortex homogenates of rat; type: tissue-based
How it was run: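 Wistar rat cerebral cortex homogenate incubated with compound and 2 nM [3H]diazepam at 0 °C for 60 min. Bound label trapped on glass filters and counted by scintillation. Ki = IC50/(1 + L/Kd).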

Mus musculus [2] = test: Effective dose against pentylenetetrazole intoxicity in mice administered subcutaneously; NE = not effective at dose 10 mg/kg; type: functional, organism-based; set-up: dose 10 mg/kg
Mus musculus [3] = test: Effective dose against tetrabenazine induced ptosis in mice administered through subcutaneous route; type: functional; settings: sc
How it was run: (§1)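 Male DS mice, 20-27 g, groups of five. Compound given po or sc in saline or gum arabic at 0.1 mL/10 g. Tetrabenazine 50 mg/kg sc given 1, 4 or 24 h later. Ptosis scored 1-4 at 1 h after TBZ, with ridit transformation. Dose for 50% prevention by regression.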

Mus musculus [4] = test: Effective dose against pentylenetetrazole intoxicity in mice administered orally; type: functional
Rattus norvegicus [5] = test: Percent anticonflict effect in rats when administered through oral route at 16 mg/kg; type: functional
How it was run: (§2)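 Wistar rats in groups of 5-8, Geller-Seifter conflict procedure. Rats trained to lever-press for food on a variable-interval 60-s schedule. Oral dosing. A dose counted positive when shocks exceeded 12 or shock ratio exceeded 4 over four consecutive tone periods. ED50 with 95% limits by probit.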

Mus musculus [6] = test: Effective dose against tetrabenazine induced ptosis in mice administered orally; type: functional; how it was run: as §1
Mus musculus [7] = test: Effective dose against tetrabenazine induced ptosis in mice administered subcutaneously; type: functional; settings: sc; how it was run: as §1
Rattus norvegicus [8] = test: Percent inhibition was evaluated by their anticonflict effect in rats when administered through oral route at 8 mg/kg; type: functional; how it was run: as §2
Mus musculus [9] = test: Effective dose against tetrabenazine induced ptosis in mice administered orally.; type: functional; settings: po; how it was run: as §1
[10] = Acute toxicity was measured in mice after peroral administration (1306-1666); type: organism-based; settings: mouse, in vivo, po
How it was run: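 Male DS mice, 20-26 g, given compound orally; mortality checked the day after treatment in groups of 10. LD50 by probit method, or by up-and-down method of Brownlee et al. (n = 5) where estimated.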

Rattus norvegicus [11] = test: Effective dose was evaluated by their anticonflict effect in rats when administered through oral route; type: functional; how it was run: as §2
Rattus norvegicus [12] = organism: Rattus norvegicus; test: Inhibitory activity against uptake of [3H]norepinephrine into rat brain synaptosomes.; type: functional
How it was run: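 P2 synaptosomes from male Wistar rat cerebral cortex incubated with [3H]norepinephrine at 37 °C for 20 min, with compound at 5-6 concentrations. Stopped by Krebs-Henseleit dilution and glass-fibre filtration, then scintillation counting. IC50 taken as the concentration giving 50% uptake inhibition.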

Mus musculus [13] = test: Effective dose against pentylenetetrazole intoxicity in mice administered through subcutaneous route; type: functional; settings: sc
Mus musculus [14] = test: Effective dose against tetrabenazine induced ptosis in mice administered subcutaneously at 50 mg/kg; type: functional; settings: sc, route subcutaneous; how it was run: as §1
Mus musculus [15] = test: Effective dose against pentylenetetrazole intoxicity in mice administered subcutaneously at 20 mg/kg; type: functional; settings: sc, route subcutaneous
[16] = Mus musculus, po, read-out: ED50

SMILES	K2 [1]	ED50 (Mus musculus [4])	ED50 (Mus musculus [4]; [16])	ED50 (Mus musculus [6]; [16])	ED50 (Mus musculus [7])	ED50 (Rattus norvegicus [11])	pIC50 (Rattus norvegicus [12])	ED50 (Mus musculus [6])	further results
CCOC(=O)N1CCC(N2C(=O)CN=C(c3ccccc3)c3ccccc32)CC1	2.3 µM	–	–	–	–	–	–	–	ED50 (Mus musculus [2]): inactive; ED50 (Mus musculus [3]): 0.65 mg/kg
CN1CCC(N2C(=O)CN=C(c3ccccc3)c3cc(F)ccc32)CC1	2.42 µM	25.79 mg/kg	30 mg/kg	1.41 mg/kg	–	–	–	–	inhibition in vivo at 16 mg/kg (Rattus norvegicus [5]): 20%
O=C1CN=C(c2ccccc2F)c2cc(Cl)ccc2N1C1CCNC1 (centres undefined)	0.73 µM	–	20.1 mg/kg	–	28.9 mg/kg	–	–	–	inhibition in vivo at 8 mg/kg (Rattus norvegicus [8]): 60%; ED50 (Mus musculus [9]): 0.4 mg/kg
O=C1CN=C(c2ccccc2F)c2cc(Cl)ccc2N1C1CCNCC1	0.036 µM	11.39 mg/kg	14.2 mg/kg	0.76 mg/kg	0.08 mg/kg	6.51 mg/kg	6.93	0.67 mg/kg	LD50 [10]: 1480 mg/kg
CN1CCC(N2C(=O)CN=C(c3ccccc3Cl)c3cc(Cl)ccc32)CC1	0.021 µM	–	3.24 mg/kg	26.1 mg/kg	–	–	4.40	–	ED50 (Mus musculus [13]): 1.69 mg/kg; inhibition in vivo at 50 mg/kg (Mus musculus [14]): 23%
CN1CCC(N2C(=O)CN=C(c3ccccc3)c3cc(Cl)ccc32)CC1	–	–	29.9 mg/kg	0.58 mg/kg	0.85 mg/kg	8.4 mg/kg	–	0.74 mg/kg	inhibition in vivo at 20 mg/kg (Mus musculus [15]): 50%
